As usually defined, the inhibition is the drop in the measured response relative to a control, in per cent. As usually defined, the IC50 is the concentration that gives 50% inhibition. What is called GI50 is the concentration that inhibits growth by half. A high value points to lower sensitivity of the cells.

Calls of active or inactive are those of the source. The calls are words filed in the database; no cut-off is given here.

The nature of series [1]: Drug uptake in human HeLa cells at early mitotic phase expressing N-terminal hmAG1-tagged recombinant fluorescent KSP at 20 uM after 20 mins by fluorescence microscopic analysis.
In series [2] the target is T1, Kinesin-like protein KIF11 (Homo sapiens) (UniProt P52732).
T1 sequence (whole entry): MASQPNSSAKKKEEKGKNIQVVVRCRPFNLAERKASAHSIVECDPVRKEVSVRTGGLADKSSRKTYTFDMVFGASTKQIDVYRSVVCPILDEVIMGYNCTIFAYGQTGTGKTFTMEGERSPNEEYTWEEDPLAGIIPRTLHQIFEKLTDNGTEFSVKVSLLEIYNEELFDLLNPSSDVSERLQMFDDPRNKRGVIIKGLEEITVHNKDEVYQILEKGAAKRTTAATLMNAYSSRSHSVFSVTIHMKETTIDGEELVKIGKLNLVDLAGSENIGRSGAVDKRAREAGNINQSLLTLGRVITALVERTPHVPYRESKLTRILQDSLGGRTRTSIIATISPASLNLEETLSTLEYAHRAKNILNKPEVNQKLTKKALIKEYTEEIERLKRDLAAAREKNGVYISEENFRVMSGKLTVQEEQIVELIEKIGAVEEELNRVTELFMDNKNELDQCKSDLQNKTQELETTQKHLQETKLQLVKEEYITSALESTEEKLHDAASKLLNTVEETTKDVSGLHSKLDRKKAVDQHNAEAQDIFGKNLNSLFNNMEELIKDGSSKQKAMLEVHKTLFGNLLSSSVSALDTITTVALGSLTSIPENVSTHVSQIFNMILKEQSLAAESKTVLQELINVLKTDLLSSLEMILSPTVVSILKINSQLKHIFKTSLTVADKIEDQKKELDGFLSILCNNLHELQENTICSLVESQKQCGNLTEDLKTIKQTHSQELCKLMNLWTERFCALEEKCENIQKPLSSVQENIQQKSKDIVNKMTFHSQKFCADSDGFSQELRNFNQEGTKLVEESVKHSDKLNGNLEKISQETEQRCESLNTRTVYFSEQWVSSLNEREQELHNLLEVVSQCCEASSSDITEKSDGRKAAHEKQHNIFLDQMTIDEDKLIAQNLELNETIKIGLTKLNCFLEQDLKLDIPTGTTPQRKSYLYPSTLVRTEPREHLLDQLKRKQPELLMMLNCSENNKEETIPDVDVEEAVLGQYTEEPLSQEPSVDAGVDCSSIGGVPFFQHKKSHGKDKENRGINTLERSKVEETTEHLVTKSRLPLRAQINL
The series can be described thus: Inhibition of hmAG1-fused kinesin spindle protein (unknown origin) ATPase activity expressed in human HeLa cells assessed as irregular accumulation of KSP in central region of mitotic cells at 40 uM after 4 hrs by DAPI staining based fluorescence microscopy. The series is classed as cell-based.

Series [3] can be described thus: Drug uptake in human HeLa cells at G2 phase expressing N-terminal hmAG1-tagged recombinant fluorescent KSP at 20 uM after 20 mins by fluorescence microscopic analysis.
The target of series [4] is T2, Kinesin-like protein KIF11 (Homo sapiens, UniProt P52732).
T2 sequence (P52732 whole entry): T1 sequence (whole entry)
The series can be described thus: Inhibition of microtubule-stimulated kinesin spindle protein motor domain (unknown origin) ATPase activity preincubated for 20 mins followed by ATP addition measured after 15 mins by kinase-glo based luciferase reporter gene assay. In outline: (§1)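 Inhibition of microtubule-activated KSP ATPase activity was measured in vitro. IC50 values come from three independent experiments. Percent inhibition was also measured at 20 µM.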
For orientation: Kinase-Glo reads ATP consumption through a luciferase reaction.

Series [5] is described as follows: Growth inhibition of human HeLa cells after 72 hrs by MTS assay. Type of series: functional. Summed up:
(§2)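 Proliferation of HeLa and A549 cells was measured by MTS assay. GI50 values, or percent growth inhibition at a single concentration (30 µM), come from at least three independent experiments.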
(Formazan colour is commonly taken as a measure of viable cells.)

The nature of series [6]: Growth inhibition of human A549 cells after 72 hrs by MTS assay. Type of series: functional. The note with it: A549, 72 h. In outline:
as §2

The nature of series [7]: Solubility of the compound in DMEM medium at >50 uM by microscopic analysis. The series is classed as physicochemical. In outline: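 During the 4 h mitotic assay in synchronized HeLa cells, the culture medium was inspected by microscopy for deposits of insoluble compound across the tested concentrations.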
Series [8] in a line: Drug uptake in monoastral mitotic human HeLa cells expressing N-terminal hmAG1-tagged recombinant fluorescent KSP at 40 uM after 20 mins by fluorescence microscopic analysis. The series is classed as ADME, cell-based. Summed up: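 HeLa cells stably expressing KSP fused at its N-terminus to hmAG1 were treated in mitosis with 40 µM probe for 20 min at 37 °C. Live-cell fluorescence microscopy compared probe signal with the fluorescent KSP signal in monoastral mitotic cells.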

The nature of series [9]: Drug uptake in cytoplasm of human HeLa cells expressing hmAG1-conjugated alpha-tubulin at 20 uM after 20 mins by fluorescence microscopic analysis. Type of series: ADME, cell-based. Summed up: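 Live HeLa cells expressing hmAG1-conjugated α-tubulin (cytoplasm marker) or histone H2B (nucleus marker) were incubated with 20 µM probe for 20 min at 37 °C. Probe localization was imaged by live-cell fluorescence microscopy.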

The target of series [10] is T1, Kinesin-like protein KIF11 (Homo sapiens). The series can be described thus: Inhibition of hmAG1-fused kinesin spindle protein (unknown origin) ATPase activity expressed in human HeLa cells assessed as prometaphase with monopolar spindles at 40 uM after 4 hrs by DAPI staining based fluorescence microscopy relative to control. The series is classed as cell-based. Summed up:
(§3)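 Synchronized HeLa cells were given compound as they entered M phase and cultured 4 h at 37 °C. Cells were fixed and immunostained for α-tubulin and KSP, with DAPI for chromosomes. The relative mitotic index was averaged over two independent experiments. Mitotic phenotypes, such as prometaphase with monopolar spindles, were scored as a percentage of mitotic cells.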

Series [11] has the same target. The series can be described thus: Inhibition of hmAG1-fused kinesin spindle protein (unknown origin) ATPase activity expressed in human HeLa cells assessed as accumulation of mitotic cells after 4 hrs by DAPI staining based fluorescence microscopy. Type of series: cell-based. In outline: as §3
For series [12] the target is unchanged. The series can be described thus: Inhibition of microtubule-stimulated kinesin spindle protein motor domain (unknown origin) ATPase activity at 20 uM preincubated for 20 mins followed by ATP addition measured after 15 mins by kinase-glo based luciferase reporter gene assay. Summed up: as §1
Series [13] is described as follows: Growth inhibition of human A549 cells at 30 uM after 72 hrs by MTS assay. The note with it: A549, 72 h, read-out: GI. The series is classed as functional. Summed up:
as §2

For `FC(F)(F)c1ccc(-c2ccc(-c3cn4ccc[n+]4[n-]3)cc2)cc1`, the Drug uptake result in series [1], in [3], in series [8] and in series [9] was “Active” throughout. Further, in series [2], the inhibition entry was “Active”. Also, the IC50 in series [4] was determined as 6.8 µM. Moreover, the results for the GI50 in series [5] and in [6] were 19 µM and 22 µM, respectively. The solubility result in series [7] is recorded as “Insoluble”. Also, the inhibition in series [10] is 63%; in series [11] it was “Dose-dependent effect”.
In turn, `FC(F)(F)c1ccc(-c2cn3ccc[n+]3[n-]2)cc1` had an inhibition in [12] of 34%. Also, the inhibition of growth at 30 µM in series [13] was 6%. In [4], the IC50 was above 20 µM. Further, the GI50 in [5] was 25 µM; in series [6], above 30 µM.

Source of the values: ChEMBL document CHEMBL3868601, “Functional 1,3a,6a-triazapentalene scaffold: Design of fluorescent probes for kinesin spindle protein (KSP)” (Bioorg Med Chem Lett, 2016).
